Source: PubChem (The Scripps Research Institute Molecular Screening Center)
MC4R antag cAMP = antagonists of human melanocortin 4 receptor (MC4R) | P32245 | MC4R-expressing cells, MTII-stimulated cAMP, LANCE TR-FRET | inhibition, % at 6.5 µM | 0.48% of 360,000 active;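 active = inhibition above its plate's cutoff, the mean of tested wells on that plate plus 3 SD, cut at about 29% in these data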
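System – human MC4R-expressing U2OS cells · Also added – Melanotan II · Dosing – one concentration, 6.5 µM nominal · Timing – 30-min compound, 1-h challenge, 1-h detection, room temperature · Measured by – Eu-cAMP/anti-cAMP TR-FRET, emission 671 nm · Replicates – singlicate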
MC4R barr agon = activates human MC4R beta-arrestin recruitment; activation, % at 8.9 µM; P32245; 0.98% of 360,000 active; U2OS MC4R beta-arrestin complementation, luminescence; percent of melanotan II response, DMSO zero;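 active = activation above a per-plate cutoff, the mean activation of sample wells on that plate plus 3 SD, cut at about 8% in these data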
MOR-DOR ag = agonists of human mu-delta opioid receptor heterodimerization; cells, OPRM1-OPRD1 heterodimerization, luminescence; activation, % at 9.3 µM; 0.3% of 340,000 active; AID 504326; in the data active = activation above about 18%
Target sequence (P35372 whole entry, looked up): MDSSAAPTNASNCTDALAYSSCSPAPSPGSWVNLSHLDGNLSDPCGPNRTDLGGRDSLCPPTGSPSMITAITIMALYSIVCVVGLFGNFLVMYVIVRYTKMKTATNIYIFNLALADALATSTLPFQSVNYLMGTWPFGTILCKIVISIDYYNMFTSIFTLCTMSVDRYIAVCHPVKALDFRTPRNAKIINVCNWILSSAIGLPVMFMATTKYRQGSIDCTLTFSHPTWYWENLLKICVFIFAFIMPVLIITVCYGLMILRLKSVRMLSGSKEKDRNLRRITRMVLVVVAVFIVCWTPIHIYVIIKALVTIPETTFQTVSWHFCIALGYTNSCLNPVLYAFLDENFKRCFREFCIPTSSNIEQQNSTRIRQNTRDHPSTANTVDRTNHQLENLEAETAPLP
Target sequence (P41143 whole entry, looked up): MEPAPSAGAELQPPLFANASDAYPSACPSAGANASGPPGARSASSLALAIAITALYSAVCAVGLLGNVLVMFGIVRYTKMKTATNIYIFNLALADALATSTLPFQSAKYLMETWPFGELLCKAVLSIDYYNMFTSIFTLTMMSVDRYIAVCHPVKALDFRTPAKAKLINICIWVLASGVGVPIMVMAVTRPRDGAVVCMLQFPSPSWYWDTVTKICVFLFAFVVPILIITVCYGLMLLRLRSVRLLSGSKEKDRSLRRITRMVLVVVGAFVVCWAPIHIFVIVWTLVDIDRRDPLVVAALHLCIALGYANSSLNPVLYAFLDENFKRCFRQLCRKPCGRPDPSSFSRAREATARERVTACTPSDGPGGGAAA
OPRM1-OPRD1 inv = inverse agonists of human mu-delta opioid receptor heterodimerization. cell-based MOR-DOR heterodimer luminescence, inverse agonism. AID 504357. inhibition, % at 9.3 µM. 0.21% of 340,000 active; in the data active = inhibition above about 22%, passing the limit was not always enough
HTR5A ag = activates human HTR5A in OPRM1-OPRD1 agonist counter-screen | P47898 | HTR5A agonist assay, luminescence, cell-based | activation, % at 9.3 µM | 0.61% of 340,000 active | AID 504692; in the data active = activation mostly above about 9.5%, no sharp cut-off; inactive = mostly below about 7.6%
HTR5A inv ctr = inverse agonist of human HTR5A in OPRM1-OPRD1 counter-screen; AID 504634; 0.083% of 340,000 active; HTR5A cell line, luminescence, inverse agonism; inhibition, % at 9.3 µM; in the data active = inhibition mostly above about 23%, no sharp cut-off; inactive = mostly below about 18%
U2OS cAMP counter = counter-screen for MC4R antagonists: nonselective cAMP signaling inhibitors | shares compounds with MC4R antag cAMP | parental U2OS, forskolin cAMP, LANCE TR-FRET | inhibition, % at 6.5 µM | 26% of 1,600 active;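 active = mean inhibition over triplicates above the low-control well mean plus 3 SD, set per campaign, cut at about 13% in these data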;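 also: signal is single emission at 671 nm which falls as cellular cAMP rises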
MC4R antag conf = human MC4R cAMP antagonism confirmation; shares compounds with MC4R antag cAMP; MC4R-expressing cells, MTII-stimulated cAMP, TR-FRET; inhibition, % at 6.5 µM; 27% of 1,600 active; AID 602195; in the data active = inhibition above about 29%
Of the large screens only hits and unclear results are named; the others gave an inactive call (follow-up assays come after a bar, where shown). An excerpt weighted towards active compounds, which were near 2.4% of everything screened.

O=C1C2C(c3ccccc3)(C(=O)N1c1ccc(Cl)cc1)C2(c1ccccc1)c1ccccc1 (stereo unspecified)	MC4R antag cAMP 38 | U2OS cAMP counter inactive | MC4R antag conf inactive
CC(C)(C)NCCC(O)c1cc(C(F)(F)F)nc2c(C(F)(F)F)cccc12 (stereo unspecified)	none
Oc1c(Cl)cccc1C=Nc1cc(C(F)(F)F)ccc1N1CCCC1	none
CCOC(=O)c1c(NC(=O)COC(=O)CNC(=O)c2ccc(Cl)cc2Cl)sc(C(=O)N(C)C)c1C	MC4R antag cAMP 31 | U2OS cAMP counter inactive | MC4R antag conf inactive
COC(=O)c1oc2ccc(Br)cc2c1NC(=O)CN1CCN(C)CC1	none
COC(=O)CSc1nnc(-c2ccc(S(=O)(=O)N3CCCCC3)cc2)o1	MC4R antag cAMP 33 | U2OS cAMP counter inactive | MC4R antag conf 44
CCOc1ccc(/C=C/[N+](=O)[O-])c2ccccc12	MC4R antag cAMP 41 | U2OS cAMP counter inactive | MC4R antag conf inactive
N#Cc1ccc(NC(=O)Cn2c3[n+](c4ccc(C(F)(F)F)cc42)CCCCC3)cc1	none (no result: MOR-DOR ag, OPRM1-OPRD1 inv, HTR5A ag, HTR5A inv ctr)
COc1ccc2c(CC(=O)OCC(=O)N(C)c3c(N)n(Cc4ccccc4)c(=O)[nH]c3=O)coc2c1	none
CC(C)C(C)NC(=O)CSc1nnc(-c2c[nH]c3ccccc23)o1 (stereo unspecified)	none
CCN(CC)C(=O)CSc1nc2cc3c(cc2c(=O)n1CCCCCC(=O)NCc1ccc(OC)cc1)OCO3	none
CCS(=O)(=O)NCCc1cc2c(OC)ccc(OC)c2[nH]c1=O	none
COc1ccc(-n2c(=S)[nH]c3sc(-c4ccccc4)cc3c2=O)c(OC)c1	MC4R antag cAMP 33 | U2OS cAMP counter 15 | MC4R antag conf inactive
CCc1ccc(C(C)(O)C(CN2CCOCC2)c2ccccc2)cc1 (stereo unspecified)	none
O=S(=O)(c1ccccc1)N1CCN(c2nnc(-c3ccccc3)c3ccccc23)CC1	MC4R antag cAMP 30 | U2OS cAMP counter inactive | MC4R antag conf inactive
N#Cc1ccc(/C=C/C(=O)c2ccco2)cc1	MC4R antag cAMP 30.8 | U2OS cAMP counter inactive | MC4R antag conf inactive
Cc1ccnc(NC2OC(=O)c3ccccc32)c1 (stereo unspecified)	none
CCc1ccc(-n2c(SCC(=O)N3Cc4ccccc4CC3C(=O)O)nnc2-c2ccncc2)cc1 (stereo unspecified)	none
O=C(CN(CC1CCCO1)C(=O)CNS(=O)(=O)c1ccc(Cl)cc1)NCc1ccc(F)cc1 (stereo unspecified)	none
CC(C)(C)CC(C)(C)c1ccc(O)c(Cc2ccc(Cl)cc2Cl)c1	MC4R antag cAMP 44 | U2OS cAMP counter inactive | MC4R antag conf inactive
CCOC(=O)COc1ccc2ccccc2c1/C=C/[N+](=O)[O-]	none
CC(OC(=O)Cn1cnc2c1c(=O)n(C)c(=O)n2C)C(=O)NC(C)c1ccc(Cl)cc1Cl (stereo unspecified)	MC4R antag cAMP 36 | U2OS cAMP counter inactive | MC4R antag conf inactive
CC(OC(=O)CCN=C1NS(=O)(=O)c2ccccc21)C(=O)Nc1ccc(F)c(F)c1F (stereo unspecified)	none
CC1C/C(=C/c2ccncc2)C(=O)/C(=C/c2ccncc2)C1 (stereo unspecified)	MC4R antag cAMP 31 | U2OS cAMP counter 29 | MC4R antag conf 30
O=[N+]([O-])c1cc(S(=O)(=O)C(F)(F)F)ccc1Sc1nc2ccccc2[nH]1	MC4R antag cAMP 30 | U2OS cAMP counter inactive | MC4R antag conf 40
Cc1noc(C)c1S(=O)(=O)Nc1ccccc1N1CCOCC1	none
CCc1ccccc1N(CC(=O)NCc1ccco1)C(=O)CCC(=O)Nc1ccccn1	MC4R antag cAMP 31 | U2OS cAMP counter inactive | MC4R antag conf inactive
CC1(C(=O)N2CCC(CO)(Cc3cccc(C(F)(F)F)c3)CC2)CC1	MC4R antag cAMP 30 | U2OS cAMP counter inactive | MC4R antag conf inactive
COc1ccc(OC)c(C(=O)N2CCCC(Nc3ccc(F)cc3)C2)c1 (stereo unspecified)	none
O=C(CNC(=O)N1CC(=O)Nc2ccccc21)NCc1ccc(F)cc1	none (no result: MOR-DOR ag, OPRM1-OPRD1 inv, HTR5A ag, HTR5A inv ctr)
O=C(/C=C/c1ccc(Cl)cc1)c1ccc([N+](=O)[O-])o1	MC4R antag cAMP 40 | U2OS cAMP counter inactive | MC4R antag conf inactive
CN1CCCCCC1C(=O)N1CCC(N2CCC(C(=O)N3CCOCC3)CC2)CC1 (stereo unspecified)	none
C/C(=N\NS(=O)(=O)c1ccc(C)cc1)c1cc2ccccc2oc1=O	MC4R antag cAMP 29.6 | U2OS cAMP counter inactive | MC4R antag conf inactive
O=C(CCN1C(=O)/C(=C\c2ccc(F)cc2)SC1=S)Nc1ccccc1	none
CN(C)/C=C(\C#N)C(N)=C(C#N)C#N	none (no result: MOR-DOR ag, OPRM1-OPRD1 inv, HTR5A ag, HTR5A inv ctr)
Cc1ccc(-n2[nH]c(C)c(C=Nc3ccc4[nH]c(=O)[nH]c4c3)c2=O)cc1	none
CCN1CCN(C(=O)c2cc(S(=O)(=O)Nc3ccc(S(C)(=O)=O)cc3)ccc2Cl)CC1	MC4R antag cAMP 30 | U2OS cAMP counter inactive | MC4R antag conf inactive
Oc1ccccc1-c1cc(C(F)(F)C(F)F)nc(-c2ccccc2)n1	none
COc1ccc(-c2cc(-c3nc4ccccn4c3NCc3ccccc3)ccc2OC)cc1	MC4R antag cAMP 37 | U2OS cAMP counter inactive | MC4R antag conf 34
CCC(C)Sc1cc(-c2nc3ccc(C)cn3c2NCc2ccccc2)ccc1OC (stereo unspecified)	MC4R antag cAMP 47, MOR-DOR ag 21, HTR5A ag 16 | U2OS cAMP counter 27 | MC4R antag conf 78
Cc1ccc2c(Cl)c(C(=O)NCCc3ccccc3)sc2c1	none
CC(NC(=O)c1ccc(OC2CCN(Cc3ccccn3)CC2)cc1)c1nccs1 (stereo unspecified)	MC4R antag cAMP 29 | U2OS cAMP counter inactive | MC4R antag conf inactive
Cc1ccc(CN2CCN(C/C(Cl)=C/c3ccccc3)CC2CCO)o1 (stereo unspecified)	none
CC(=O)c1ccc(NC(=O)c2ccccc2Sc2ncnc3sc(C)c(C)c23)cc1	none
COc1ccc(OC)c2[nH]c(=O)c(CCNS(=O)(=O)c3ccc(F)cc3)cc12	MC4R antag cAMP 33 | U2OS cAMP counter inactive | MC4R antag conf inactive
O=C1CN(C(=O)CSc2nc(-c3ccc(Cl)cc3)cs2)c2ccccc2N1	MC4R antag cAMP 31 | U2OS cAMP counter inactive | MC4R antag conf inactive
Cc1noc(C)c1C(=O)OCC(=O)Nc1ccccc1Oc1ccccc1	none
Cc1ccc(NC(=O)COc2ccccc2C(N)=O)cc1S(=O)(=O)N1CCCCCC1	none
C[C@H](CO)N1C[C@H](C)[C@@H](CN(C)C(=O)Nc2ccc3c(c2)OCO3)Oc2c(NC(=O)Nc3ccc(C(F)(F)F)cc3)cccc2C1=O	MC4R antag cAMP 55.6 | U2OS cAMP counter inactive | MC4R antag conf 30.0
C(=C\c1ccccc1)/C=N/N1CCN(Cc2ccccc2)CC1	MC4R antag cAMP 29.9 | U2OS cAMP counter inactive | MC4R antag conf inactive
O=c1[nH]c(C2CCN(S(=O)(=O)c3ccccc3)CC2)nc2c1nnn2Cc1c(F)cccc1Cl	none
COC(=O)c1cc(S(=O)(=O)N2CCN(c3ccccc3F)CC2)c[nH]1	none
COc1cc(-c2nnc(Sc3ccc(C(F)(F)F)cc3[N+](=O)[O-])o2)cc(OC)c1OC	MC4R antag cAMP 28.6 | U2OS cAMP counter inactive | MC4R antag conf inactive
Cc1c(NC(=S)/C=C2\N(C)c3ccccc3C2(C)C)c(=O)n(-c2ccccc2)n1C	none
